V-ATPase pHluor – regulators of yeast V-ATPase proton pumping, primary screen, pHLuorin cytosolic pH fluorescence; S. cerevisiae; response, % at 10 µM; 350,000 tested, 0.37% active; AID 504577, 2011; in the data active = response mostly above about 7.3%, no sharp cut-off; inactive = mostly below about 5.4%; also: actives read high
T cell HTS – modulators of CD8 T cell-vesicle binding, primary screen, mouse 2C CD8+ T cells, flow cytometry; 2C CD8+ T cell-vesicle binding; stronger effect = lower value; response (vesicle binding), % at 7 µM; 330,000 tested, 0.068% active; AID 2052, 2009;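 active = response, share of CD8 T cells binding vesicles, and their 90th percentile fluorescence all below set limits, cut at about 80% in these data, passing the limit was not always enough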;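 also: values below 100% mean blocked vesicle binding to the CD8+ T cells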
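Also added: QL9-peptide-loaded Drosophila micro-vesicles bearing Ld, ICAM-1 and B7-1; Test system: purified 2C TCR transgenic mouse naive CD8+ T cells; Measured by: cytometric PE anti-B7-1 and Alexa647 anti-CD8 signals after 1% paraformaldehyde fixation; Timing: binding step 1.5 h, 37 °C, antibody labelling 20 min, ice.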
MIN6 prolif – inducers of MIN6 beta-cell proliferation, primary screen, ATP luminescence, uHTS; 330,000 tested, 0.29% active; AID 2380, 2010; proliferation, % at 10 µM; MIN6 cells proliferation, ATPlite luminescence, 48 h; cells starved in 0.2% serum; 100% = growth in 10% serum;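 active = compounds whose signal lies at least 3.5 SD above the mean of all wells on their plate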
Rce1 inhib – yeast Rce1p protease inhibitors, primary screen, biochemical, fluorescence, cell-free homogeneous | CAAX prenyl protease 2 (Saccharomyces cerevisiae (strain ATCC 204508 / S288c)), Q03530 | yeast membranes, quenched prenylated peptide cleavage fluorescence | calls only | 290,000 tested, 0.27% active | AID 2563, 2010;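 active = fall in fluorescence gain of 50% or more versus controls, with final raw signal at or below 3038400; inconclusive = same 50% fall but final raw signal above 3038400; inactive = fall in fluorescence gain under 50%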
Target sequence (Q03530 whole entry, looked up): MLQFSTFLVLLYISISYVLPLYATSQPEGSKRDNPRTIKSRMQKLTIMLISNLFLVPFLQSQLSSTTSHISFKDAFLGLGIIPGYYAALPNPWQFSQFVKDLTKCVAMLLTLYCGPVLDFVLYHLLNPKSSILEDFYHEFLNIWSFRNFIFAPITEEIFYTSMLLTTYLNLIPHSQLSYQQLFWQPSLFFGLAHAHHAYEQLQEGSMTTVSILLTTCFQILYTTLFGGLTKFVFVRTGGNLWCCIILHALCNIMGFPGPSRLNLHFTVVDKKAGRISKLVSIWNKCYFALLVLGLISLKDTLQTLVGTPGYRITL
proKLK7 act – proKLK7 zymogen activators, primary screen, biochemical, fluorescence intensity; 370,000 tested, 0.9% active; purified proKLK7, EDANS-DABCYL substrate fluorescence; 100% is mature enzyme control, 0% vehicle; Kallikrein-7 (Homo sapiens), P49862; activation, % at 7 µM;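 active = activation above the mean of all tested compounds plus 3 SD, computed per campaign excluding outliers beyond control limits, cut at about 13% in these data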
Target sequence (P49862 whole entry, looked up): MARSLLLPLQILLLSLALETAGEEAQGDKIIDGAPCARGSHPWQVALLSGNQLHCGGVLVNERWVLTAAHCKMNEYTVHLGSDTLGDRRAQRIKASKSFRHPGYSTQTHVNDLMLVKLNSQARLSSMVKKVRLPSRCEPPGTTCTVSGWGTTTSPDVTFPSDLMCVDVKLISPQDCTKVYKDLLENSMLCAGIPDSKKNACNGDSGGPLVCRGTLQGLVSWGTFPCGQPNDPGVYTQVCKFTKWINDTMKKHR
CR mimetic SO – reduction of superoxide in aged yeast, primary screen, HTS; S. cerevisiae aged cells, superoxide DHE fluorescence; stronger effect = lower value; superoxide response (% of plate mean), % at 10 µM; 330,000 tested, 0.18% active; AID 2690, 2010;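 active = superoxide response under a set limit, about three screen SD below normal, cut at about 65% in these data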;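 also: yeast aged for seven days with compound at 30 °C before DHE staining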
proKLK7 act conf – proKLK7 zymogen activators, confirmation, biochemical, fluorescence intensity, triplicate. shares compounds with proKLK7 act. purified proKLK7, EDANS-DABCYL substrate fluorescence; scaled: vehicle 0, mature enzyme 100. activation, % at 7 µM. 3,200 tested, 68% active;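 active = activation, as change over the incubation, above the mean of all tested compounds plus 3 SD, cut at about 13% in these data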
EDANS-DABCYL int – EDANS-DABCYL substrate optical interference, artefact control for kallikrein-7 zymogen activator project, biochemical, fluorescence intensity, high throughput; shares compounds with proKLK7 act; no enzyme, 4 h; solvent 0%, active enzyme control 100%; activation, % at 7 µM; 3,200 tested, 80% active;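 active = activation above the all-compound mean plus 3 SD, ignoring values outside control-based bounds, cut at about 4.8% in these data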;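 also: value is the 4 h activation minus the activation read at time zero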
Each line names hits and unclear results; the compound was inactive in the other large screens (follow-up assays come after a bar, where shown). Rows were chosen to be rich in hits. Some 1.9% of all compounds tested hit in one or more screens of this group.

CN(C)c1cccc(CNC(=O)c2csc([C@@H]3C[C@H](O)[C@@H](CO)O3)n2)c1	none (no result: V-ATPase pHluor, T cell HTS, MIN6 prolif, Rce1 inhib, CR mimetic SO)
COc1ccc(CN2C(=O)N3Cc4ccc(C)cc4C3CS2(=O)=O)cc1 (stereo unspecified)	none (no result: V-ATPase pHluor, T cell HTS, MIN6 prolif, Rce1 inhib, CR mimetic SO)
Cc1cccc(-c2cc3nc(C)cc(C)n3n2)c1	none
CCCN1C(=O)c2ccccc2NC1c1cc(OC)c(OC)c(OC)c1 (stereo unspecified)	proKLK7 act 16.2 | proKLK7 act conf inactive | EDANS-DABCYL int 16.1
O=C(NCC1CCCO1)c1cc(-c2ccco2)nc2ccccc12 (stereo unspecified)	proKLK7 act 59.1 | proKLK7 act conf 66.5 | EDANS-DABCYL int 67.8
Cc1cc(N2CCN(C)CC2)nc2ccc(NC(=S)N3CCN(c4ccc(F)cc4)CC3)cc12	none
Cc1c(NC(=O)c2cc3c(s2)-c2ccccc2OC3)cccc1[N+](=O)[O-]	none
CC(C(=O)Nc1ccccn1)N1C(=O)c2ccccc2S1(=O)=O (stereo unspecified)	none
Cc1cc(C)cc(NC(=O)C2CCN(S(=O)(=O)c3c(C)n[nH]c3C)CC2)c1	none
COC(=O)/C(=N/Nc1ccccc1)N1CCCc2ccccc21	none
O=c1c(-c2ccc(Cl)cc2)coc2c(CN3CCOCC3)c(O)ccc12	proKLK7 act 18.9 | proKLK7 act conf 20.7 | EDANS-DABCYL int 23.2
O=C(CSc1nnc(-c2cccnc2)n1-c1ccc(Cl)cc1)Nc1ccc(S(=O)(=O)Nc2nccs2)cc1	none (no result: V-ATPase pHluor, T cell HTS, MIN6 prolif, Rce1 inhib, CR mimetic SO)
Cn1c(N)nc2nc(CCc3ccccc3)c(=O)[nH]c2c1=O	proKLK7 act 13 | proKLK7 act conf 34 | EDANS-DABCYL int 30
CCc1cc2c(CN3CCN(CCO)CC3)cc(=O)oc2cc1O	proKLK7 act 49 | proKLK7 act conf 57 | EDANS-DABCYL int 67
CN(Cc1ccccc1)Cc1cc(=O)oc2ccc3ccccc3c12	none (no result: V-ATPase pHluor, T cell HTS, MIN6 prolif, Rce1 inhib, CR mimetic SO)
C[C@@H]1CN([C@H](C)CO)C(=O)c2cc(Br)cnc2O[C@H]1CN(C)C(=O)c1ccc(F)cc1	none (no result: V-ATPase pHluor, T cell HTS, MIN6 prolif, Rce1 inhib, CR mimetic SO)
Cc1cc(N2CCCC2)nc2ccc(NC(=S)NCCCN3CCC(C)CC3)cc12	proKLK7 act 14.8 | proKLK7 act conf 34.3 | EDANS-DABCYL int 45.0
CCCN(CCC)CCNC(=O)CCC(=O)Nc1ccc2nc(N3CCN(C)CC3)cc(C)c2c1	proKLK7 act 25.2 | proKLK7 act conf 120.3 | EDANS-DABCYL int 121.2
CCC1CN(C)C2Cc3c([nH]c4ccccc34)C(=O)CC1C2C(=O)OC (stereo unspecified)	proKLK7 act 13 | proKLK7 act conf inactive | EDANS-DABCYL int 8.1
Cc1cccc2c1-c1sc(C(=O)NCCCN3CCCC(C)C3)cc1CO2 (stereo unspecified)	proKLK7 act 48 | proKLK7 act conf 62 | EDANS-DABCYL int 70
COc1ccc(C2Nc3ccccc3C(=O)N2O)cc1OC (stereo unspecified)	none
C[C@@H]1CN([C@H](C)CO)C(=O)CCCn2cc(nn2)CO[C@H]1CN(C)S(=O)(=O)c1ccc2c(c1)OCCCO2	none (no result: T cell HTS, MIN6 prolif, Rce1 inhib, CR mimetic SO)
CSCCC(NS(=O)(=O)c1ccc(C)cc1)C(=O)NNC(=O)c1csc(N2CCOCC2)n1 (stereo unspecified)	none
CC(C)N(Cc1c(O)ccc2c(=O)c(-c3ccc(Cl)cc3)coc12)C(C)C	none
N=C1/C(=C\c2coc3ccccc3c2=O)C(=O)N=C2SC=CN12	proKLK7 act 23.0 | proKLK7 act conf 32.6 | EDANS-DABCYL int 31.7
CC(=O)Nc1ccc2c(c1)c1ccccc1n2C(C)=O	none
O=C(CN1c2cccc3cccc(c23)S1(=O)=O)N1CCCCC1	proKLK7 act 15 (no result: Rce1 inhib) | proKLK7 act conf inactive | EDANS-DABCYL int 13
CC1CCC(C(O)(C(=O)O)C2CCCCC2)CC1C (stereo unspecified)	none (no result: T cell HTS, MIN6 prolif, Rce1 inhib, CR mimetic SO)
Cc1cc(N2CCN(C)CC2)nc2ccc(NC(=S)N3CCN(c4ccc(Cl)cc4)CC3)cc12	proKLK7 act 15.0 | proKLK7 act conf inactive | EDANS-DABCYL int inactive
CN(C)CCNC(=O)c1cc2c(s1)-c1ccccc1OC2	proKLK7 act 68 | proKLK7 act conf 72 | EDANS-DABCYL int 68
O=C(NCc1ccc(F)cc1)c1c(O)c2cccc3c2n(c1=O)CCC3	none
NC(=O)C1CCCN(C(=O)CNC(=O)C23CC4CC(CC(C4)C2)C3)C1 (stereo unspecified)	none (no result: T cell HTS, Rce1 inhib, CR mimetic SO)
Cc1cccc(N2C(=O)CC(N(O)c3ccccc3)C2=O)c1 (stereo unspecified)	proKLK7 act 273.7 | proKLK7 act conf 348.8 | EDANS-DABCYL int 365.8
COC(=O)[C@]12C[C@H](CC(=O)NCC34CC5CC(CC(C5)C3)C4)C(=O)N(Cc3ccccc3)C1=C[C@H](C(C)C)O[C@@H]2C1CC1	none (no result: V-ATPase pHluor, T cell HTS, MIN6 prolif, Rce1 inhib, CR mimetic SO)
Cc1cc(N2CCOCC2)nc2ccc(NC(=S)N3CCCCC3C)cc12 (stereo unspecified)	proKLK7 act 20.8 | proKLK7 act conf inactive | EDANS-DABCYL int 14.9
C/C(=N\OCC(=O)N/N=C/c1ccccc1O)c1cccs1	none (no result: Rce1 inhib)
CC(C)(C)S(=O)(=O)N1Cc2ccc(CO)cc2[C@@H]1CCO	none (no result: T cell HTS, MIN6 prolif, Rce1 inhib, CR mimetic SO)
COCC#Cc1ccc(CC[C@H]2O[C@H]3CC[C@@H](CO)O[C@H]3C[C@H]2n2cc(C(C)(C)O)nn2)cc1	none (no result: V-ATPase pHluor, T cell HTS, MIN6 prolif, Rce1 inhib, CR mimetic SO)
CCN(C(=O)COC(=O)c1cc(-c2ccc(C)o2)nc2ccccc12)C1CCS(=O)(=O)C1 (stereo unspecified)	proKLK7 act 174 | proKLK7 act conf 202 | EDANS-DABCYL int 187
COC(=O)N=Nc1c(O)n(Cc2ccccc2)c2ccccc12	none
CCn1nc(NC(=O)C(C)C)c2cc3cccc(C)c3nc21	proKLK7 act 62 | proKLK7 act conf inactive | EDANS-DABCYL int inactive
CCOc1ccc(/C=N/NC(=O)c2nnn(-c3nonc3N)c2-c2cccs2)cc1	proKLK7 act 80 | proKLK7 act conf inactive | EDANS-DABCYL int inactive
OCC[C@H]1C[C@@H](O)[C@H](O)[C@]2(CCCc3ccccc3O2)O1	none (no result: Rce1 inhib)
COc1ccc(-c2coc3c(CN4CCOCC4)c(O)ccc3c2=O)cc1	proKLK7 act 52.4 | proKLK7 act conf 49.7 | EDANS-DABCYL int 55.8
Cc1ccc(C(=O)NCC(C)(C)N2CCOCC2)s1	none
O=c1c2ccccc2nc2ccccn12	proKLK7 act 50 | proKLK7 act conf 42 | EDANS-DABCYL int 41

High-throughput results: PubChem BioAssay, several laboratories
